The record followed here is ChEMBL document CHEMBL5678799 (Biochem J, 2009).

The target in test [1] is Mitogen-activated protein kinase; ERK1/ERK2 (Homo sapiens) (UniProt P27361+P28482). As to the kind of experiment: Inhibition of ERK1/2 in serum starved/PMA-stimulated HEK293 cells assessed as reduction in RSK activity at 1 uM using crosstide as substrate incubated for 30 mins in presence of [32P]-ATP by liquid-scintillation counting method. It counts as cell-based.
The target in test [2] is Mitogen-activated protein kinase 11 (Homo sapiens) (UniProt Q15759). In words: Inhibition of recombinant human N-terminal GST-tagged P38beta (1 to 364 residues) expressed in Escherichia coli assessed as remaining activity at 1 uM using MBP as substrate incubated for 30 mins in presence of [gamma-33P]ATP by filter binding method relative to control. A digest of the protocol:
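Panel assays were run for 30 min at 21 °C, within the linear range for time and enzyme. […] Results are percent activity remaining relative to compound-free control, averaged from triplicate ± S.D.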

For test [3], the target named is T1, mTORC2 (Homo sapiens) (UniProt P42345+Q6R327+Q9BVC4+Q9BPZ7). To be noted: HEK293, dose 30-100 nM, time 30.0 min.
In test [4] the target is T2, mTORC1 (Homo sapiens) (UniProt P42345+Q8N122+Q9BVC4). To be noted: HEK293, dose 100-300 nM, time 30.0 min.
The target in test [5] is T1, mTORC2 (Homo sapiens). To be noted: HEK293, dose 30-1000 nM, time 30.0 min.
Test [6] has as its target Serine/threonine-protein kinase BRSK2 (Homo sapiens) (UniProt Q8IWQ3). As to the kind of experiment: Inhibition of recombinant human N-terminal His6-tagged BRSK2 (2 to 674 residues) expressed in baculovirus infected Sf21 cells assessed as remaining activity at 1 uM using KKLNRTLSFAEPG as substrate incubated for 30 mins in presence of [gamma-33P]ATP by filter binding method relative to control. A digest of the protocol:
(§1)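 Assays ran 30 min at 21 °C, robotically and in the linear range. Remaining activity is given relative to incubations lacking compound, as the average of triplicate determinations ± S.D.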

Test [7] deals with Mitogen-activated protein kinase 1 (Homo sapiens) (UniProt P28482). In words: Inhibition of recombinant human N-terminal GST-tagged ERK2 (2 to 360 residues) expressed in Escherichia coli assessed as remaining activity at 1 uM using MBP as substrate incubated for 30 mins in presence of [gamma-33P]ATP by filter binding method relative to control. In a few lines:
(§2)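 Incubation was 30 min at room temperature (21 °C) under conditions linear with time and enzyme amount. Activity is reported as percent of control lacking compound, triplicate mean ± S.D.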

The target of test [8] is SRSF protein kinase 1 (Homo sapiens) (UniProt Q96SB4). In words: Inhibition of recombinant human N-terminal GST-tagged SRPK1 (2 to 654 residues) expressed in Escherichia coli assessed as remaining activity at 1 uM using RSRSRSRSRSRSRSR as substrate incubated for 30 mins in presence of [gamma-33P]ATP by filter binding assay relative to control. In a few lines: as §2
Chain of SRSF protein kinase 1 (Homo sapiens) (Q96SB4 whole entry, the tested form may be a part): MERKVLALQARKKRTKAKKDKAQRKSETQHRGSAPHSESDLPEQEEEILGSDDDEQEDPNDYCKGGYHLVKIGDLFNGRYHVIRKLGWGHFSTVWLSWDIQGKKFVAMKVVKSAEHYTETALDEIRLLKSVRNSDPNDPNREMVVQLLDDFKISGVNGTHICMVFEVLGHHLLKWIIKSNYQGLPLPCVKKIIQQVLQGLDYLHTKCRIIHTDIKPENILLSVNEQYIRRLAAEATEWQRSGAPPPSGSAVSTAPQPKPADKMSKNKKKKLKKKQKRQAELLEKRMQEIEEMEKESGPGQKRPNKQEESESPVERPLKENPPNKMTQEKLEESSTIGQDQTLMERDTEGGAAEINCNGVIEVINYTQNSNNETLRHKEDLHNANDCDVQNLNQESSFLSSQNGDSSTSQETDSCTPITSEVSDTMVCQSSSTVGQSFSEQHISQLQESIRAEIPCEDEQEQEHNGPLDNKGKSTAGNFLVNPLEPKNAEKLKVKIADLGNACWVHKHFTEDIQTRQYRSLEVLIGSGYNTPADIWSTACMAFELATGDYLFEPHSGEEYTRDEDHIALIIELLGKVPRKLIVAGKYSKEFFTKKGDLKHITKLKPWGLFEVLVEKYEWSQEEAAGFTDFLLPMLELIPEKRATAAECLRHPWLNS
For test [9], the target named is T2, mTORC1 (Homo sapiens). To be noted: HEK293, dose 30-1000 nM, time 30.0 min.
Test [10] deals with Ribosomal protein S6 kinase alpha-3 (Homo sapiens) (UniProt P51812). In words: Inhibition of recombinant human N-terminal His6-tagged RSK2 (2 to 740 residues) expressed in baculovirus infected Sf21 cells assessed as remaining activity at 1 uM using KKLNRTLSVA as substrate incubated for 30 mins in presence of [gamma-33P]ATP by filter binding method relative to control. A digest of the protocol: as §1
Chain of Ribosomal protein S6 kinase alpha-3 (Homo sapiens) (P51812 whole entry, the tested form may be a part): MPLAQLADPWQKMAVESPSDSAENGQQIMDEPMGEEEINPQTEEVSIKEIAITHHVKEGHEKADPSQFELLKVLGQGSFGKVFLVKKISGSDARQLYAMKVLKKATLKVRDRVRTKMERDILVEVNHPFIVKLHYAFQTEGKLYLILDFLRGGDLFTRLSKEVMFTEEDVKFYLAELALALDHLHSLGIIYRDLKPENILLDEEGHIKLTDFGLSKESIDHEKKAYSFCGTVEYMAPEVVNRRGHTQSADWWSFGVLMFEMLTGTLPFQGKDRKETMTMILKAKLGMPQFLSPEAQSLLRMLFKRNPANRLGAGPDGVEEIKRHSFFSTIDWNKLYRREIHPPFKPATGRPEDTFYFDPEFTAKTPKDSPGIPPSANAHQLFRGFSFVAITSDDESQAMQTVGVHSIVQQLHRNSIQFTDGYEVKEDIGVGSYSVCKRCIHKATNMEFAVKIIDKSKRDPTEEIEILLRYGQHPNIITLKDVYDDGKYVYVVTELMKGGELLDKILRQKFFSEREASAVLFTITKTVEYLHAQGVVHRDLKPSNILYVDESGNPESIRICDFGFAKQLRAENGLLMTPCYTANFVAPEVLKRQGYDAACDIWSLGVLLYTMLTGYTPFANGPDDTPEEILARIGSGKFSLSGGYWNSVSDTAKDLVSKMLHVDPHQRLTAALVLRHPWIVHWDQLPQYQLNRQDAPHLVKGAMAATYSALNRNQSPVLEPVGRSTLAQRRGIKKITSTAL

Test [11] has as its target T2, mTORC1 (Homo sapiens). To be noted: HEK293, dose 30-1000 nM, time 30.0 min. This is another data set of the same source.
Test [12] deals with Ribosomal protein S6 kinase alpha-3 (Homo sapiens) (UniProt P51812). In words: Inhibition of recombinant human N-terminal His6-tagged RSK2 (2 to 740 residues) expressed in baculovirus infected Sf21 cells assessed as remaining activity at 10 uM using KKLNRTLSVA as substrate incubated for 30 mins in presence of [gamma-33P]ATP by filter binding method relative to control. A digest of the protocol:
as §1

In test [13] the target is T2, mTORC1 (Homo sapiens). To be noted: HEK293, dose 30-1000 nM, time 30.0 min. The source holds these as a separate data set.
For test [14], the target named is T2, mTORC1 (Homo sapiens). To be noted: HEK293, dose 100-300 nM, time 30.0 min. The source holds these as a separate data set.
Test [15] deals with Serine/threonine-protein kinase Nek6 (Homo sapiens) (UniProt Q9HC98). As to the kind of experiment: Inhibition of recombinant human His6-tagged NEK6 (8 to 313 residues) expressed in baculovirus infected Sf21 cells assessed as remaining activity at 10 uM using FLAKSFGSPNRAYKK as substrate incubated for 30 mins in presence of [gamma-33P]ATP by filter binding method relative to control. A digest of the protocol: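 Run robotically for 30 min at 21 °C under linear conditions. Compound at 1 or 10 µM. Percentage activity remaining versus control without compound, triplicate mean ± S.D.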
Chain of Serine/threonine-protein kinase Nek6 (Homo sapiens) (Q9HC98 whole entry, the tested form may be a part): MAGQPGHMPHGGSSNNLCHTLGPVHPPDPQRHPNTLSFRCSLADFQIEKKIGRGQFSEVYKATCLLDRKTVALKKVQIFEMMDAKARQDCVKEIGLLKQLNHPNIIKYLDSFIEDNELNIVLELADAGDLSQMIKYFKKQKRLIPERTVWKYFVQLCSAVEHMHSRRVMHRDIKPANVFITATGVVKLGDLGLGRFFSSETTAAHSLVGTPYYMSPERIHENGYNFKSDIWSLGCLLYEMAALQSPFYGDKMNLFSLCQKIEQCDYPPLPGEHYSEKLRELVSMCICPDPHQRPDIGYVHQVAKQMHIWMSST

For test [16], the target named is T1, mTORC2 (Homo sapiens). To be noted: HEK293, dose 100-1000 nM, time 20.0 min.
Test [17] has as its target Serine/threonine-protein kinase Nek2 (Homo sapiens) (UniProt P51955). In words: Inhibition of recombinant human N-terminal His6-tagged NEK2A (1 to 445 residues) expressed in baculovirus infected Sf21 cells assessed as remaining activity at 1 uM using RFRRSRRMI as substrate incubated for 30 mins in presence of [gamma-33P]ATP by filter binding method relative to control.

Test [18] concerns the target Myosin light chain kinase (Homo sapiens) (UniProt Q32MK0). In words: Inhibition of MLCK (unknown origin) assessed as remaining activity at 10 uM relative to control. In a few lines:
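Profiling-centre panel assay performed robotically at 21 °C for 30 min, linear with time and enzyme. […] Values are percent of compound-free control activity, the mean of triplicates ± S.D.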

The target of test [19] is Sphingosine kinase 2 (Homo sapiens) (UniProt Q9NRA0). As to the kind of experiment: Inhibition of SPHK2 (unknown origin) assessed as remaining activity at 10 uM using sphingosine as substrate incubated for 30 mins in presence of ATP relative to control. In a few lines:
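SPHK2 reaction: 10 μM sphingosine, 1 μM ATP, 50 mM Tris/HCl pH 7.5, 200 mM KCl, 5 mM MgCl2, 1 mM EGTA, 1 mM DTT, 30 min at room temperature. Kinase-Glo Plus luminescence read-out. Percentage of control activity, triplicate.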

For test [20], the target named is Insulin-like growth factor 1 receptor (Homo sapiens) (UniProt P08069). As to the kind of experiment: Inhibition of recombinant human N-terminal His6-tagged IGF1R (954 to 1367 residues) expressed in baculovirus infected Sf21 cells assessed as remaining activity at 1 uM using KKKSPGEYVNIEFG as substrate incubated for 30 mins in presence of [gamma-33P]ATP by filter binding method relative to control. In a few lines: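 Radiometric kinase panel run robotically at room temperature (21 °C) for 30 min, linear in time and enzyme. […] Activity is expressed as percent of control without compound, from triplicate determinations ± S.D.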

Molecules are shown by their SMILES. Calls of active or inactive are those of the source. The rule behind the calls is not given here.

Chain of Mitogen-activated protein kinase 1 (Homo sapiens) (P28482 whole entry, the tested form may be a part): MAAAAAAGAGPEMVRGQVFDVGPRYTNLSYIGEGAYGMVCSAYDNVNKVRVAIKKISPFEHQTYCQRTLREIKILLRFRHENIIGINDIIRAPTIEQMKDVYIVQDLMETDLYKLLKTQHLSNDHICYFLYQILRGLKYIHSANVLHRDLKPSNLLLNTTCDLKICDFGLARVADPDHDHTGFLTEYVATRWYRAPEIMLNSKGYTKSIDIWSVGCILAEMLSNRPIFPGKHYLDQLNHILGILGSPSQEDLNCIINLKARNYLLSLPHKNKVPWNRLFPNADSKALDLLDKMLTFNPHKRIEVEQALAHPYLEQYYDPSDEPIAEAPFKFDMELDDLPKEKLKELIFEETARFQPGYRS
Chain of Serine/threonine-protein kinase Nek2 (Homo sapiens) (P51955 whole entry, the tested form may be a part): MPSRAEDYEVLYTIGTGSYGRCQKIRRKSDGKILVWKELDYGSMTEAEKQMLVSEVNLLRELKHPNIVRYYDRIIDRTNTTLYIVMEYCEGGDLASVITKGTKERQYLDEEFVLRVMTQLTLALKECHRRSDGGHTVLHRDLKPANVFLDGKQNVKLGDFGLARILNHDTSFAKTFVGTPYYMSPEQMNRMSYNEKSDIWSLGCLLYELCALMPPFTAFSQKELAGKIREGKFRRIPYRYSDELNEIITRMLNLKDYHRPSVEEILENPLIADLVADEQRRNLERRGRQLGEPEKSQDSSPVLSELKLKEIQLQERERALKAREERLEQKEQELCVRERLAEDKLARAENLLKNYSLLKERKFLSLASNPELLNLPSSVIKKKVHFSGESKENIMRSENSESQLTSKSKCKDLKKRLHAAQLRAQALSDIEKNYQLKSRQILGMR
Chain of Mitogen-activated protein kinase; ERK1/ERK2 (Homo sapiens) (P27361 whole entry, looked up, the tested form may be a part): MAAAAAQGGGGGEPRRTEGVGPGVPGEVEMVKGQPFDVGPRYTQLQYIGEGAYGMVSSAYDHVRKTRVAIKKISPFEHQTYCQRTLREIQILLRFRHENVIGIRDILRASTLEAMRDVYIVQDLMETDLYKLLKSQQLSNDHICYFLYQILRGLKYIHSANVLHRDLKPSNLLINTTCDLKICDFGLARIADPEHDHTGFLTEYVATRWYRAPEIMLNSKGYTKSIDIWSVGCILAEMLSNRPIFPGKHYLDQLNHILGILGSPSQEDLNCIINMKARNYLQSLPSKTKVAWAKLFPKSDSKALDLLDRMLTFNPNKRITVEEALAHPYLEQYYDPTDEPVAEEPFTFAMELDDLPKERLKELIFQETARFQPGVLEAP
Chain of Mitogen-activated protein kinase; ERK1/ERK2 (Homo sapiens) (P28482 whole entry, looked up, the tested form may be a part): as the sequence (P28482 whole entry, the tested form may be a part) above
Chain of Sphingosine kinase 2 (Homo sapiens) (Q9NRA0 whole entry): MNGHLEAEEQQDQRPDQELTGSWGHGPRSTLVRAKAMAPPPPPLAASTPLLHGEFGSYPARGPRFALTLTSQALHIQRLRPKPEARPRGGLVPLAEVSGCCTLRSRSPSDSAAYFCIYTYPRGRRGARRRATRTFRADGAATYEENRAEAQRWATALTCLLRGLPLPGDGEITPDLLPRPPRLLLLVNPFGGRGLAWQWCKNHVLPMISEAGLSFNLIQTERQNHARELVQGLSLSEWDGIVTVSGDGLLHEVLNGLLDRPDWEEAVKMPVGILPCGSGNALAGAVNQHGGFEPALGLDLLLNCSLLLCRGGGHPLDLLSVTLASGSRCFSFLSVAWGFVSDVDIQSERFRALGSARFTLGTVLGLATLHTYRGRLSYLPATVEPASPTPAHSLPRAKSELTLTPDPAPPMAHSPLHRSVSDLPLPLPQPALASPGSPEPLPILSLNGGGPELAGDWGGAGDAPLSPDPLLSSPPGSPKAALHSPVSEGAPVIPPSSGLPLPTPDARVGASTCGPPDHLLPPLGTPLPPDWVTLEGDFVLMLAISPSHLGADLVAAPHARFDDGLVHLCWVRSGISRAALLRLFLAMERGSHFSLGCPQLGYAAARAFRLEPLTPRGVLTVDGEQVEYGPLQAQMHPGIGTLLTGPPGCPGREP
Chain of Myosin light chain kinase (Homo sapiens) (Q32MK0 whole entry): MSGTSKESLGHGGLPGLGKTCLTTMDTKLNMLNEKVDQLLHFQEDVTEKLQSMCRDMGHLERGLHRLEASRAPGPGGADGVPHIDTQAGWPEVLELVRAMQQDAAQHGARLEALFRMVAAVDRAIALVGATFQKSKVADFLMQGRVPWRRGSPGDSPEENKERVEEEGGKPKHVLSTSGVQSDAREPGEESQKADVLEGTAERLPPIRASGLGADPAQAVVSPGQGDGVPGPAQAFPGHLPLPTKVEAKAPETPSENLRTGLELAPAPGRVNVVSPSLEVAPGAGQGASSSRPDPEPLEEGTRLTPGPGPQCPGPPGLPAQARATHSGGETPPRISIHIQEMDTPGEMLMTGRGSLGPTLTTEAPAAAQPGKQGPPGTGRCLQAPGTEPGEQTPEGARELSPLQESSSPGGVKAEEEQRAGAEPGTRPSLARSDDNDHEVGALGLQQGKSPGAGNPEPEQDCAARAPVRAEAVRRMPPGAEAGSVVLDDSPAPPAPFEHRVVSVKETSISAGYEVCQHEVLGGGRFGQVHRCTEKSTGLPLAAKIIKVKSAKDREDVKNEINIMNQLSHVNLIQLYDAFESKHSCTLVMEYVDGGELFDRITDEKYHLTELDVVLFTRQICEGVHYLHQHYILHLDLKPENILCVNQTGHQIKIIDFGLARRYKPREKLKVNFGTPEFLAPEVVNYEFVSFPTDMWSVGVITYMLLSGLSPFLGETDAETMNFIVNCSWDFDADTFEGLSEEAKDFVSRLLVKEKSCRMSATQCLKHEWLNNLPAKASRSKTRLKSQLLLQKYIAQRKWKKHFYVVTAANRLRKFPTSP

For the compound `COc1ccc(-c2ccc3c(N4CCOCC4)nc(N4C[C@@H](C)O[C@@H](C)C4)nc3n2)cc1CO` [Ku-0063794], the inhibition (commonly the percentage by which the read-out fell short of the control) in test [1] is “inactive”. In addition, the Activity was 106% in test [2]; 90% in test [6]; 102% in [7]; 101% in test [8]; 103% in [10]; 104% in [12]. The Activity in test [15] is 83%; in test [17] it was 92%; in test [18], 104%; in test [19] it was 116%; in test [20], 117%. The inhibition entry in test [3], in test [11], in test [13] and in test [16] was “Active” in each case. The inhibition in [4] was 100%; in test [5], “Dose-Dependent Effect”; in [9], “Dose-Dependent Effect”; in [14], 100%.
